Assay type in all cases: functional
The test system of test [1] is BG-3. As to the kind of experiment: Compound was evaluated for its effect on colony growth of human ovarian adenocarcinoma cell line BG-3 at 3.0 ug/mL. Put shortly: (§1)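 Single-cell suspensions of BG-1 or BG-3 human ovarian carcinoma cells (derived from primary explants, now kept in continuous culture) were plated in soft agarose clonogenic culture. Cells were exposed continuously to phospholipid analogue over a three-log concentration range, with untreated cultures as controls. After 7 days at 37 °C/7.5% CO2, colonies were scored by inverted microscopy and automated image analysis.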

Test [2] relates to BG-3. The test can be described thus: Compound was evaluated for its effect on colony growth of human ovarian adenocarcinoma cell line BG-3 at 0.0 ug/mL,. Put shortly: as §1
The subject of test [3] is BG-1 cell line. As to the kind of experiment: Compound was evaluated for its effect on colony growth of human ovarian adenocarcinoma cell line BG-1 at 1.0 ug/mL. A digest of the protocol:
as §1

The subject of test [4] is BG-3. As to the kind of experiment: Compound was evaluated for its effect on colony growth of human ovarian adenocarcinoma cell line BG-3 at 30.0 ug/mL. Put shortly:
as §1

In test [5] the test system is BG-3. As to the kind of experiment: Compound was evaluated for its effect on colony growth of human ovarian adenocarcinoma cell line BG-3 at 0.1 ug/mL. A digest of the protocol: as §1
In test [6] the test system is BG-1 cell line. As to the kind of experiment: Compound was evaluated for its effect on colony growth of human ovarian adenocarcinoma cell line BG-1 at 0.1 ug/mL. A digest of the protocol: as §1
The test system of test [7] is BG-1 cell line. As to the kind of experiment: Compound was evaluated for its effect on colony growth of human ovarian adenocarcinoma cell line BG-1 at 0.03 ug/mL. Put shortly: as §1
Test [8] deals with BG-3. The test can be described thus: Compound was evaluated for its effect on colony growth of human ovarian adenocarcinoma cell line BG-3 at 1.0 ug/mL. Put shortly: as §1
For test [9], the system named is BG-3. The test can be described thus: Compound was evaluated for its effect on colony growth of human ovarian adenocarcinoma cell line BG-3 at 10.0 ug/mL. A digest of the protocol:
as §1

The subject of test [10] is BG-1 cell line. As to the kind of experiment: Compound was evaluated for its effect on colony growth of human ovarian adenocarcinoma cell line BG-1 at 3.0 ug/mL. Put shortly: as §1
Test [11] relates to BG-1 cell line. The test can be described thus: Compound was evaluated for its effect on colony growth of human ovarian adenocarcinoma cell line BG-1 at 30.0 ug/mL. A digest of the protocol: as §1
Test [12] relates to BG-3. The test can be described thus: Compound was evaluated for its effect on colony growth of human ovarian adenocarcinoma cell line BG-3 at 0.03 ug/mL. A digest of the protocol: as §1
The test system of test [13] is BG-1 cell line. As to the kind of experiment: Compound was evaluated for its effect on colony growth of human ovarian adenocarcinoma cell line BG-1 at 0.0 ug/mL. Put shortly: as §1
The test system of test [14] is BG-3. As to the kind of experiment: Compound was evaluated for its effect on colony growth of human ovarian adenocarcinoma cell line BG-3 at 0.3 ug/mL. A digest of the protocol: as §1
Test [15] has as its system BG-1 cell line. The test can be described thus: Compound was evaluated for its effect on colony growth of human ovarian adenocarcinoma cell line BG-1 at 10.0 ug/mL. A digest of the protocol: as §1
Test [16] has as its system BG-1 cell line. The test can be described thus: Compound was evaluated for its effect on colony growth of human ovarian adenocarcinoma cell line BG-1 at 0.3 ug/mL. A digest of the protocol:
as §1

Take `CCCCCCCCCCCCCCCCSCC(COP(=O)([O-])OCC[N+](C)(C)C)OCC` (stereo unspecified): the Control with BG-3 [1] worked out at 2%; in the test on BG-3 [2] it was 100%; in the test with BG-1 cell line [3], 8%; in the test with BG-3 [4], 2%; in the test with BG-3 [5], 54%; with BG-1 cell line [6], 64%. Moreover, the Control was found to be 65% with BG-1 cell line [7]; 17% with BG-3 [8]; 3% in the test on BG-3 [9]; 2% in the test with BG-1 cell line [10]; 2% in the test on BG-1 cell line [11]; 56% in the test with BG-3 [12]. For the same compound, the Control with BG-1 cell line [13] worked out at 100%; with BG-3 [14], 56%; in the test with BG-1 cell line [15], 2%; in the test with BG-1 cell line [16] it was 53%.

These data come from ChEMBL document CHEMBL1123257, “Synthesis of sulfur analogues of alkyl lysophospholipid and neoplastic cell growth inhibitory properties” (1986).
